This note sets out measurements from ChEMBL document CHEMBL4433211, “Discovery of the First-in-Class GSK-3β/HDAC Dual Inhibitor as Disease-Modifying Agent To Combat Alzheimer's Disease” (ACS Med Chem Lett, 2019).

Calls of active or inactive are those of the source. No cut-off for these calls is given here.

The subject of data set [1] is SH-SY5Y. Kind of data set: Induction of neurogenesis in human SH-SY5Y cells assessed as upregulation of GAP43 mRNA at 10 uM incubated for 24 hrs by RT-PCR analysis. The data set is classed as functional, cell-based. In a few lines:
(§1)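 SH-SY5Y cells treated 24 h (10 μM, or 1 μM for one parent compound; retinoic acid positive control); GAP43, N-myc and MAP-2 mRNA measured by RT-PCR, expressed as fold of control.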

In data set [2] the test system is SH-SY5Y. Put plainly: Induction of neurogenesis in human SH-SY5Y cells assessed as upregulation of N-myc mRNA at 10 uM incubated for 24 hrs by RT-PCR analysis. It is filed as functional, cell-based. In a few lines: as §1
For data set [3], the system named is SH-SY5Y. Kind of data set: Induction of neurogenesis in human SH-SY5Y cells assessed as upregulation of MAP-2 mRNA at 10 uM incubated for 24 hrs by RT-PCR analysis. The data set is classed as functional, cell-based. In a few lines: as §1
The subject of data set [4] is SH-SY5Y. Kind of data set: Induction of neurogenesis in human SH-SY5Y cells assessed as stimulation of neurite outgrowth at 10 uM incubated for 72 hrs by phase contrast microscopic analysis. It is filed as functional, cell-based. The method in brief:
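SH-SY5Y cells treated 72 h at 10 μM, retinoic acid (10 μM) as positive control; neurite-bearing cells scored from images taken at 20× magnification.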

Data set [5] has as its target T1, Glycogen synthase kinase-3 beta (Homo sapiens, UniProt P49841). Kind of data set: Inhibition of human recombinant GSK3beta using GSM as substrate incubated for 30 mins by luminescence based assay.
Target sequence in this assay (P49841 whole entry): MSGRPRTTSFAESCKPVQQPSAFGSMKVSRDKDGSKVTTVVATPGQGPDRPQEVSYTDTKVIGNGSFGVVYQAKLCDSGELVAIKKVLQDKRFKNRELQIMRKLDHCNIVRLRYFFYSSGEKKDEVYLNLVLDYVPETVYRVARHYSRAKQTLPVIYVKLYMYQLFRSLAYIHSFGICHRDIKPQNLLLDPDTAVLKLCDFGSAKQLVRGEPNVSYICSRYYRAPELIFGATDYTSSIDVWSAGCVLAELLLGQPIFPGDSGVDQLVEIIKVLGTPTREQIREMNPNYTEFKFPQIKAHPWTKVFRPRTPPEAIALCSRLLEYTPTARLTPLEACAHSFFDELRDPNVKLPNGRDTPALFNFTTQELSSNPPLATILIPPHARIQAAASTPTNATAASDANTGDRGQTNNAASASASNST
The target of data set [6] is T2, Histone deacetylase 1 (Homo sapiens, UniProt Q13547). Put plainly: Inhibition of human recombinant his tagged HDAC1 expressed in baculovirus infected […] insect cells up to 30 uM using tertbutyloxycarbonyl (Boc)-(Ac)-Lys-7-amino-4-methylcoumarin as substrate incubated for 1 hr by fluorescence based assay.
Data set [7] has as its target T3, Protein deacetylase HDAC6 (Homo sapiens) (UniProt Q9UBN7).
T3 sequence (whole entry): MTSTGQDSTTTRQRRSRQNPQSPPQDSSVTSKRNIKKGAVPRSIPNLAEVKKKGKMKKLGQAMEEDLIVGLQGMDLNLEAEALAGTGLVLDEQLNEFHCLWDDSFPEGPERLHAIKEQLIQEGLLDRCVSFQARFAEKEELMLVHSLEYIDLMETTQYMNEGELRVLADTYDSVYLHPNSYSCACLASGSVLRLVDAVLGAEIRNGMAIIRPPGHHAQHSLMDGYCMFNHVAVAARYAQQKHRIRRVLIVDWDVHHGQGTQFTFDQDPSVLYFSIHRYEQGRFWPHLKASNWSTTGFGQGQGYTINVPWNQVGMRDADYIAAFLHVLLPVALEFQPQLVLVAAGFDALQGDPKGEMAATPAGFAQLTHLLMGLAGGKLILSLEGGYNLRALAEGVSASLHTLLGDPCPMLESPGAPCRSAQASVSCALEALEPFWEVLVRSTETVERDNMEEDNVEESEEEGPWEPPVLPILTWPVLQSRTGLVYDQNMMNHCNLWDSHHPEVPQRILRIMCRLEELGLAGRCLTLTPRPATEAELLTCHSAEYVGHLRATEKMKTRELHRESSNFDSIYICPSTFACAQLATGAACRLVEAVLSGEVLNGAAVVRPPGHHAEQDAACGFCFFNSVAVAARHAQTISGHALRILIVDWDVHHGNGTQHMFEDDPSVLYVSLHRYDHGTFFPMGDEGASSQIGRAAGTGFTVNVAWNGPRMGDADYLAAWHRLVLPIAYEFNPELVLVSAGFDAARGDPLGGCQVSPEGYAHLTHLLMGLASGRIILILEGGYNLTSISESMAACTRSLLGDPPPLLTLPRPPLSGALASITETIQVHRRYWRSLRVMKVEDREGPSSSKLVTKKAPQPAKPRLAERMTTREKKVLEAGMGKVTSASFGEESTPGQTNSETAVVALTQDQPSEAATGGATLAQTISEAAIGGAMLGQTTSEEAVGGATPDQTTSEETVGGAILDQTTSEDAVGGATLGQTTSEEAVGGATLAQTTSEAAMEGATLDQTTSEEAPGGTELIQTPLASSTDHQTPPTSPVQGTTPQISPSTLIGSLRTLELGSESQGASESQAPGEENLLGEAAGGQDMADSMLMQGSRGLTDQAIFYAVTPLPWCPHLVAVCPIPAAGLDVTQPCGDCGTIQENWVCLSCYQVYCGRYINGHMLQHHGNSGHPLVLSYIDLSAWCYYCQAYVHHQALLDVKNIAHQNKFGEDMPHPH
Kind of data set: Inhibition of human recombinant his tagged HDAC6 expressed in baculovirus infected […] insect cells up to 30 uM using batcp as substrate incubated for 1 hr by fluorescence based assay.

The target in data set [8] is T1, Glycogen synthase kinase-3 beta. Put plainly: Inhibition of GSK3beta in human SH-SY5Y cells assessed as reduction in copper-induced tau hyperphosphorylation at 10 uM preincubated for 1 hr followed by copper addition and measured after 26 hrs by ELISA. The data set is classed as cell-based. The conditions noted are these: in the assay text read “16 hrs” for “26 hrs”. In a few lines: (§2)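 Differentiated SH-SY5Y cells pretreated 1 h with test agent (LiCl 10 mM reference; compounds 10 μM), then copper 400 μM for 16 h; cells scraped, phospho-tau quantified by immunoenzymatic assay at 450 nm; mean ± SEM.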
On the technique in general: An ELISA detects its analyte on a solid surface through an enzyme-linked reagent.
Target sequence in this assay (P49841 whole entry, looked up): as the sequence (P49841 whole entry) above

Data set [9] deals with Microglia. Kind of data set: Immunomodulatory activity in LPS treated Wistar rat primary microglial cells assessed as decrease in NOS2 expression level at 5 to 50 uM incubated for 24 hrs by western blot analysis. It is filed as functional, cell-based. In a few lines:
(§3)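 Primary microglial cells treated 24 h with LPS in presence or absence of test compound; NOS2, MRC1 and TREM2 protein assessed by Western blot, normalized to GAPDH.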

In data set [10] the test system is Microglia. Put plainly: Immunomodulatory activity in LPS treated Wistar rat primary microglial cells assessed as decrease in MRC1 expression level at 5 to 50 uM incubated for 24 hrs by western blot analysis. The data set is classed as functional, cell-based. In a few lines: as §3
On the technique in general: In western blotting, separated proteins are transferred to a membrane and probed.

In data set [11] the test system is Microglia. Put plainly: Immunomodulatory activity in LPS treated Wistar rat primary microglial cells assessed as effect on TREM2 expression level at 5 to 50 uM incubated for 24 hrs by western blot analysis. The data set is classed as functional, cell-based. The method in brief:
as §3

For data set [12], the target named is Histone deacetylase (Homo sapiens) (UniProt Q13547+O15379+Q9UBN7+Q92769+Q9UQL6+Q8WUI4+Q9BY41+Q96DB2+P56524+Q9UKV0+Q969S8). Put plainly: Synergistic inhibition of HDAC in human SH-SY5Y cells assessed as increase in acetylation of alpha-tubulin incubated for 30 hrs in presence of verinostat by Western blot analysis. It is filed as cell-based.
In data set [13] the test system is SH-SY5Y. Put plainly: Synergistic neuroprotective activity against H2O2-induced cell death in human SH-SY5Y cells at 0.1 uM incubated for 24 hrs in presence of verinostat by MTS assay. The data set is classed as functional, cell-based. The method in brief: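 SH-SY5Y cells challenged 24 h with H2O2 (25 and 50 μM) in presence of compounds (0.1–10 μM), alone or as a two-compound combination; viability by MTS assay as % of control.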

The test system of data set [14] is Cerebellar granule neurone. Kind of data set: Neuroprotective activity against 6-OHDA-induced cell death in Wistar rat primary cerebellar granule neurons at 20 uM preincubated for 6 hrs followed by 6-OHDA addition and measured after 24 hrs in presence of in presence of 5 uM verinostat by MTT assay. It is filed as functional, cell-based. In a few lines:
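Primary differentiated cerebellar granule neurons challenged with 6-OHDA with or without test compound; viability assessed; mean ± SE of at least 3 experiments in quadruplicate, one-way ANOVA with Bonferroni post hoc test.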
A general note: Tetrazolium dyes change colour on reduction, which living cells bring about.

For data set [15], the target named is T2, Histone deacetylase 1. Put plainly: Inhibition of human recombinant his tagged HDAC1 expressed in baculovirus infected […] insect cells using tertbutyloxycarbonyl (Boc)-(Ac)-Lys-7-amino-4-methylcoumarin as substrate incubated for 1 hr by fluorescence based assay.
Data set [16] has as its target T4, Protein deacetylase HDAC6 (Homo sapiens, UniProt Q9UBN7).
T4 sequence (Q9UBN7 whole entry): T3 sequence (whole entry)
Kind of data set: Inhibition of human recombinant his tagged HDAC6 expressed in baculovirus infected […] insect cells using batcp as substrate incubated for 1 hr by fluorescence based assay.

Data set [17] addresses T1, Glycogen synthase kinase-3 beta. Put plainly: Inhibition of GSK3beta in human SH-SY5Y cells assessed as reduction in copper-induced tau hyperphosphorylation at 10 mM preincubated for 1 hr followed by copper addition and measured after 26 hrs by ELISA. The data set is classed as cell-based. Particulars: in the assay text read “16 hrs” for “26 hrs”. In a few lines: as §2
Target sequence in this assay (P49841 whole entry, looked up): as the sequence (P49841 whole entry) above

Data set [18] shares this target. Put plainly: Inhibition of human recombinant GSK3beta up to 50 uM using GSM as substrate incubated for 30 mins by luminescence based assay.
Target sequence in this assay (P49841 whole entry, looked up): as the sequence (P49841 whole entry) above
In data set [19] the test system is SH-SY5Y. Kind of data set: Cytotoxicity against human SH-SY5Y cells at 10 uM incubated for 24 hrs by MTS assay. It is filed as cell-based. In a few lines:
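SH-SY5Y cells exposed to test compound for 24 h at 37 °C; viability read by MTS assay and expressed as % of untreated control.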

For data set [20], the system named is SH-SY5Y. Kind of data set: Induction of neurogenesis in human SH-SY5Y cells assessed as upregulation of GAP43 mRNA at 1 uM incubated for 24 hrs by RT-PCR analysis. The data set is classed as functional, cell-based. In a few lines:
as §1

In data set [21] the test system is SH-SY5Y. Put plainly: Induction of neurogenesis in human SH-SY5Y cells assessed as upregulation of MAP-2 mRNA at 1 uM incubated for 24 hrs by RT-PCR analysis. It is filed as functional, cell-based. The method in brief:
as §1

Data set [22] relates to SH-SY5Y. Put plainly: Induction of neurogenesis in human SH-SY5Y cells assessed as upregulation of N-myc mRNA at 1 uM incubated for 24 hrs by RT-PCR analysis. The data set is classed as functional, cell-based. In a few lines:
as §1

T2 sequence (Q13547 whole entry): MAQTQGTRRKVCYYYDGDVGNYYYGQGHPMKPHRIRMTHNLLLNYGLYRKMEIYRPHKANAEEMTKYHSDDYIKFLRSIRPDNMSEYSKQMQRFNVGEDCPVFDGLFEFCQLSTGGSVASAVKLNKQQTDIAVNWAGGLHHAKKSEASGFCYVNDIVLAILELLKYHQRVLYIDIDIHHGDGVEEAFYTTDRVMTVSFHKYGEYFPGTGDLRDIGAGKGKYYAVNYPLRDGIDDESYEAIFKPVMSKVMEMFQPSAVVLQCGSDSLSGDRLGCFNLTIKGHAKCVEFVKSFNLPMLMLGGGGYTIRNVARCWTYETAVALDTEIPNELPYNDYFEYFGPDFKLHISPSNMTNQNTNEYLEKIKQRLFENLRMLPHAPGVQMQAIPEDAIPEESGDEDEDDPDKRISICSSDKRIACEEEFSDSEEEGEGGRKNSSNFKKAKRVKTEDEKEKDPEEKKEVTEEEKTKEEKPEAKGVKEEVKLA

`CC1=C(/C=C/C(C)=C/C=C/C(C)=C/C(=O)O)C(C)(C)CCC1`: the result in the data set with SH-SY5Y [1], in the data set with SH-SY5Y [2], in the data set on SH-SY5Y [3] and with SH-SY5Y [4] was Active.
The IC50 is the concentration at which inhibition is half-maximal. On to `O=C1NC(=O)c2ccccc21` [PHTHALIMIDE], for which the 50% inhibitory concentration (IC50) in data set [5] worked out at 20.2 µM. In addition, the inhibition result (on Histone deacetylase 1 [6]; in data set [7]; in data set [12]) was “inactive” each time. The inhibition entry in [8] is “Active”. Besides, the result (in the data set with SH-SY5Y [1]; in the data set with SH-SY5Y [3]; with SH-SY5Y [4]; with Microglia [9]; in the data set on Microglia [10]; in data set [14]) was Active. The result in the data set on SH-SY5Y [2], with Microglia [11] and with SH-SY5Y [13] was inactive.
With `O=C(CCCCNC(=S)Nc1ccc2c(c1)C(=O)NC2=O)NO`, the figures for the IC50 (in data set [5]; on Histone deacetylase 1 [15]; in data set [16]) were 4.11 µM, 5.02 µM and 14.7 µM, respectively.
Taken in the same sequence, the figures for `O=C(CCCNC(=S)Nc1ccc2c(c1)C(=O)NC2=O)NO` were 9.85 µM, 2.24 µM and 12.6 µM.
For `[Cl-].[Li+]`, the inhibition result in data set [17] is “Active”.
In the case of `O=C(CCCCCCC(=O)Nc1ccccc1)NO` [VORINOSTAT], the inhibition result in [18] is “inactive”. In addition, the inhibition result in data set [8] was “Active”. In addition, in the data set with SH-SY5Y [19], the Activity result was “Toxic”. For the same compound, the result with SH-SY5Y [20], with SH-SY5Y [21], in the data set on SH-SY5Y [22], with Microglia [9] and in the data set on Microglia [10] was Active. In addition, the outcome in the data set with Microglia [11] was inactive.
On to `O=C(CCNC(=S)Nc1ccc2c(c1)C(=O)NC2=O)NO`, for which the IC50 worked out at 20 µM in [5], 3.75 µM at Histone deacetylase 1 [15] and 18.1 µM in data set [16].
